Measurements pooled from the literature.
Each line is one published result; the experiments were not run side by side. pEC50: −log10 of the molar value. Values after ≈ are worked out from the molar mass of the structure shown.
Read-out: cell growth or viability

O=C(Nc1ccc(Cl)cc1)C1CCCN(C(=O)c2cc(C(F)(F)F)cc(C(F)(F)F)c2)C1 (racemic) — viability (HBL1; ATP luminescence; 0.5 µM, 5 days): 98.8%
OCc1ccc(-c2nn(Cc3ccccc3)c3ccncc23)o1 — inhibition (RBE; ATP luminescence; 46 µM, 72 h): 47%
O=C(CCCCCCC(=O)Nc1ccccc1)NO — viability (HBL1; ATP luminescence; 1 µM, 5 days): 10.7%
NCCCC(=O)Nc1ccccc1/N=c1\cc(-c2ccc3c(c2)OCO3)oc2ccccc12 — inhibition (MDA-MB-468; CCK-8; 1 µM): 8.13%
CCN(CC)CCNC(=O)c1ccc(-c2nc3ccc4[nH]ncc4c3c3c2CCCC3)cc1 — GI50 (MV4-11; resazurin; 72 h): 440 nM
CC1c2ccccc2CCN1c1ccc(CO)c(Cl)c1 (centres unmarked) — inhibition (RBE; ATP luminescence; 46 µM, 72 h): 91%
C=C(NC(=O)C(=C)NC(=O)c1csc(C2=N[C@@H]3c4csc(n4)[C@H]4NC(=O)c5csc(n5)[C@H]([C@](C)(O)[C@@H](C)O)NC(=O)[C@H]5CSC(=N5)/C(=C/C)NC(=O)[C@H]([C@@H](C)O)NC(=O)c5csc(n5)[C@]3(CC2)NC(=O)[C@H](C)NC(=O)C(=C)NC(=O)[C@H](C)NC(=O)[C@H]([C@@H](C)CC)N[C@@H]2C=Cc3c([C@H](C)O)cc(nc3[C@H]2O)C(=O)O[C@@H]4C)n1)C(N)=O — pEC50 (C4-2): 5.14
CCNc1nc2ccc(-c3c/c(=N\c4ccccc4NC(=O)CCN)c4ccccc4o3)cc2o1 — inhibition (MDA-MB-468; CCK-8; 1 µM): 31.4%
CN(C)CCNC(=O)c1ccc(-c2nc3ccc4[nH]ncc4c3c3c2CCCC3)s1 — GI50 (MV4-11; resazurin; 72 h): 157 nM
OCc1ccc(-c2nn(Cc3ccccc3)c3ncccc23)o1 — inhibition (RBE; ATP luminescence; 46 µM, 72 h): 51%
O=C(CCCCCCSc1ccc2ccccc2c1)NO — viability (HBL1; ATP luminescence; 1 µM, 5 days): 98.6%
NCCC(=O)Nc1ccccc1/N=c1\cc(-c2ccc3c(c2)OCO3)oc2ccccc12 — inhibition (MDA-MB-468; CCK-8; 1 µM): 19.2%
C[C@H](Nc1ccc2c(c1)OCCn1cc(N3C(=O)OC[C@H]3C(F)F)nc1-2)C(N)=O — pEC50 (MFE-280; ATP luminescence; 5 days): 7.38
Cc1n[nH]c2ccc3nc(-c4ccc(C(=O)N(C)CCN(C)C)cc4)c4c(c3c12)CCC(F)(F)C4 — GI50 (MV4-11; resazurin; 72 h): 814 nM
COCCN(Cc1ccc(F)cc1)c1ccc(CO)c(Cl)c1 — inhibition (RBE; ATP luminescence; 46 µM, 72 h): 75%
CC(=O)OC[C@H]1O[C@@H](n2cnc(N)nc2=O)[C@H](OC(C)=O)[C@@H]1OC(C)=O — viability (HBL1; ATP luminescence; 0.1 µM, 5 days): 105%
COc1ccc2/c(=N/c3ccccc3NC(=O)[C@@H](N)C(C)(C)C)cc(-c3ccc4c(c3)OCO4)oc2c1 — inhibition (MDA-MB-468; CCK-8; 1 µM): 2.98%
CC(=O)ON=C1C=CC(=C(C#N)c2ccccc2)C=C1 — IC50 (human Fibroblast; MTT; 72 h): 19.6 µg/mL (≈ 74 µM)
CN(C)CCNC(=O)c1ccc(-c2nc3ccc4[nH]ncc4c3c3c2CC(C)(C)CC3)cc1 — GI50 (MV4-11; resazurin; 72 h): 80 nM
O=C(Nc1cccc(Br)c1)c1cccc(S(=O)(=O)N2CCCCCC2)c1 — viability (HBL1; ATP luminescence; 0.1 µM, 5 days): 134%
CN(C)CCNC(=O)c1ccc(-c2nc3ccc4[nH]ncc4c3c3c2CCC3)cc1 — GI50 (MV4-11; resazurin; 72 h): 100 nM
COC(=O)CNC(=O)C(=O)OC — viability (HBL1; ATP luminescence; 1 µM, 5 days): 93.3%
OCc1ccc(N(Cc2ccc(F)cc2)Cc2ccc(F)cc2)cc1Cl — inhibition (RBE; ATP luminescence; 46 µM, 72 h): 78%
CN(C)CCNC(=O)c1ccc(-c2nc3ccc4[nH]ncc4c3c3c2CCCC3)c(F)c1 — GI50 (MV4-11; resazurin; 72 h): 127 nM
COc1cnccc1Cn1nc(-c2ccc(CO)o2)c2ccccc21 — inhibition (RBE; ATP luminescence; 46 µM, 72 h): 85%
NCCC(=O)Nc1ccccc1/N=c1\cc(-c2ccc3nc(N)oc3c2)oc2ccccc12 — inhibition (MDA-MB-468; CCK-8; 1 µM): 47.2%
CN(C)CCNC(=O)c1ccc(-c2nc3ccc4[nH]ncc4c3c3c2CC(F)(F)CC3)cc1 — GI50 (MV4-11; resazurin; 72 h): 112 nM
COc1ccc2/c(=N/c3ccccc3NC(=O)[C@@H](N)CO)cc(-c3ccc4c(c3)OCCO4)oc2c1 — inhibition (MDA-MB-468; CCK-8; 1 µM): 15.1%
CCN(Cc1cccc(Cl)c1)c1ccc(CO)c(Cl)c1 — inhibition (RBE; ATP luminescence; 46 µM, 72 h): 59%
Cc1n[nH]c2ccc3nc(-c4ccc(C(=O)N(C)CCN(C)C)cn4)c4c(c3c12)CCCCC4 — GI50 (MV4-11; resazurin; 72 h): 713 nM
C[C@H](N)C(=O)Nc1ccccc1/N=c1\cc(-c2ccc3c(c2)OCCO3)oc2c([N+](=O)[O-])cccc12 — inhibition (MDA-MB-468; CCK-8; 1 µM): 1.9%
O=C(/C=C/c1cccc(C(=O)NO)c1)NO — viability (HBL1; ATP luminescence; 1 µM, 5 days): 37.7%
Nc1nc2ccc(-c3c/c(=N\c4ccccc4NC(=O)C4CCNC4)c4ccccc4o3)cc2o1 (centres unmarked) — inhibition (MDA-MB-468; CCK-8; 1 µM): 55.6%
O=C(NO)c1ccc(CC(=O)N(CCO)c2ccccc2)cc1 — viability (HBL1; ATP luminescence; 1 µM, 5 days): 107%
OCc1ccc(-c2nn(Cc3cccc(F)c3)c3ccccc23)o1 — inhibition (RBE; ATP luminescence; 46 µM, 72 h): 60%
